Results taken from ChEMBL document CHEMBL4038284, “Synthesis of novel quinoline-based 4,5-dihydro-1H-pyrazoles as potential anticancer, antifungal, antibacterial and antiprotozoal agents” (Eur J Med Chem, 2017).

Experiments:
Assay type in all cases: functional
[1] = tested on: NCI/ADR-RES; test: Growth inhibition of human NCI/ADR-RES cells incubated for 48 hrs by sulforhodamine B assay
Procedure, shortened: (§1)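 NCI 60-line screen. Cells in RPMI-1640 with 5% FBS and 2 mM L-glutamine, preincubated 24 h, then time-zero plates TCA-fixed. Compounds from DMSO stocks given at five final concentrations (100, 10, 1.0, 0.1, 0.01 µM) for 48 h at 37 °C, 5% CO2. Cells fixed with 10% TCA, SRB-stained, read at 515 nm. GI50 is the concentration giving 50% lower net protein increase versus control.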

[2] = tested on: MCF7; test: Growth inhibition of human MCF7 cells incubated for 48 hrs by sulforhodamine B assay; conditions: MCF7, 48 h; procedure, shortened: as §1
[3] = tested on: SF-268; test: Growth inhibition of human SF268 cells incubated for 48 hrs by sulforhodamine B assay; conditions: SF-268, 48 h
Procedure, shortened: (§2)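 Five-dose NCI SRB assay at 100, 10, 1.0, 0.1 and 0.01 μM for 48 h at 37 °C, 5% CO2. Medium was RPMI-1640 with 5% FBS and 2 mM glutamine. Time-zero plates were TCA-fixed at compound addition, A515 read after SRB staining. GI50 was solved from [(Ti−Tz)/(C−Tz)]×100 = 50. Values beyond the tested range are given as > or <.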

[4] = tested on: EKVX; test: Growth inhibition of human EKVX cells incubated for 48 hrs by sulforhodamine B assay
Procedure, shortened: (§3)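 NCI five-dose SRB assay (100, 10, 1.0, 0.1, 0.01 µM) with 48 h exposure in RPMI-1640 with 5% FBS and 2 mM L-glutamine. Cells fixed with TCA and stained with SRB, read at 515 nm. GI50 is the concentration where [(Ti−Tz)/(C−Tz)]×100 = 50.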

[5] = tested on: SK-MEL-5; test: Growth inhibition of human SK-MEL-5 cells incubated for 48 hrs by sulforhodamine B assay; conditions: SK-MEL-5, 48 h; procedure, shortened: as §1
[6] = tested on: SR; test: Growth inhibition of human SR cells incubated for 48 hrs by sulforhodamine B assay; procedure, shortened: as §1
[7] = tested on: NCI-H522; test: Growth inhibition of human NCI-H522 cells incubated for 48 hrs by sulforhodamine B assay; conditions: NCI-H522, 48 h; procedure, shortened: as §1
[8] = tested on: SF-295; test: Growth inhibition of human SF295 cells incubated for 48 hrs by sulforhodamine B assay; conditions: SF-295, 48 h; procedure, shortened: as §2
[9] = tested on: MDA-MB-231; test: Growth inhibition of human MDA-MB-231 cells incubated for 48 hrs by sulforhodamine B assay; conditions: MDA-MB-231, 48 h; procedure, shortened: as §2
[10] = tested on: NCI-H226; test: Growth inhibition of human NCI-H226 cells incubated for 48 hrs by sulforhodamine B assay; conditions: NCI-H226, 48 h; procedure, shortened: as §1
[11] = tested on: HT-29; test: Growth inhibition of human HT-29 cells incubated for 48 hrs by sulforhodamine B assay; conditions: HT-29, 48 h; procedure, shortened: as §2
[12] = tested on: COLO 205; test: Growth inhibition of human COLO205 cells incubated for 48 hrs by sulforhodamine B assay; conditions: COLO 205, 48 h; procedure, shortened: as §3
[13] = tested on: M14; test: Growth inhibition of human M14 cells incubated for 48 hrs by sulforhodamine B assay; conditions: M14, 48 h; procedure, shortened: as §2
[14] = tested on: HCC 2998; test: Growth inhibition of human HCC2998 cells incubated for 48 hrs by sulforhodamine B assay; conditions: HCC 2998, 48 h; procedure, shortened: as §1
[15] = tested on: HCT-116; test: Growth inhibition of human HCT116 cells incubated for 48 hrs by sulforhodamine B assay; conditions: HCT-116, 48 h; procedure, shortened: as §3
[16] = tested on: OVCAR-8; test: Growth inhibition of human OVCAR8 cells incubated for 48 hrs by sulforhodamine B assay; conditions: OVCAR-8, 48 h; procedure, shortened: as §2
[17] = tested on: K562; test: Growth inhibition of human K562 cells incubated for 48 hrs by sulforhodamine B assay; conditions: K562, 48 h; procedure, shortened: as §1
[18] = tested on: RPMI-8226; test: Growth inhibition of human RPMI8226 cells incubated for 48 hrs by sulforhodamine B assay; conditions: RPMI-8226, 48 h; procedure, shortened: as §1
[19] = tested on: NCI-H23; test: Growth inhibition of human NCI-H23 cells incubated for 48 hrs by sulforhodamine B assay; conditions: NCI-H23, 48 h; procedure, shortened: as §2
[20] = tested on: A549; test: Growth inhibition of human A549/ATCC cells incubated for 48 hrs by sulforhodamine B assay; conditions: A549, 48 h; procedure, shortened: as §1
[21] = tested on: CCRF-CEM; test: Growth inhibition of human CCRF-CEM cells incubated for 48 hrs by sulforhodamine B assay; procedure, shortened: as §1
[22] = tested on: 786-0; test: Growth inhibition of human 786-0 cells incubated for 48 hrs by sulforhodamine B assay; conditions: 786-0, 48 h; procedure, shortened: as §3
[23] = tested on: SK-MEL-28; test: Growth inhibition of human SK-MEL-28 cells incubated for 48 hrs by sulforhodamine B assay; conditions: SK-MEL-28, 48 h
Procedure, shortened: (§4)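 NCI-60 panel cells grown in RPMI-1640 with 5% FBS and 2 mM L-glutamine, preincubated 24 h at 37 °C/5% CO2. Time-zero plates were TCA-fixed at compound addition. DMSO stocks were diluted in medium and tested at five final concentrations (100, 10, 1.0, 0.1, 0.01 µM) for 48 h. Cells were TCA-fixed, stained with SRB and read at 515 nm. GI50 = 50% lower net protein increase versus control.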

[24] = tested on: UACC-257; test: Growth inhibition of human UACC257 cells incubated for 48 hrs by sulforhodamine B assay; conditions: UACC-257, 48 h; procedure, shortened: as §4
[25] = tested on: MDA-MB-468; test: Growth inhibition of human MDA-MB-468 cells incubated for 48 hrs by sulforhodamine B assay; conditions: MDA-MB-468, 48 h; procedure, shortened: as §2
[26] = tested on: DU-145; test: Growth inhibition of human DU145 cells incubated for 48 hrs by sulforhodamine B assay; conditions: DU-145, 48 h; procedure, shortened: as §3
[27] = tested on: RXF 393; test: Growth inhibition of human RXF393 cells incubated for 48 hrs by sulforhodamine B assay; conditions: RXF 393, 48 h; procedure, shortened: as §2
[28] = tested on: SK-OV-3; test: Growth inhibition of human SKOV3 cells incubated for 48 hrs by sulforhodamine B assay; conditions: SK-OV-3, 48 h; procedure, shortened: as §1
[29] = tested on: TK-10; test: Growth inhibition of human TK10 cells incubated for 48 hrs by sulforhodamine B assay; conditions: TK-10, 48 h; procedure, shortened: as §1
[30] = tested on: NCI-H460; test: Growth inhibition of human NCI-H460 cells incubated for 48 hrs by sulforhodamine B assay; conditions: NCI-H460, 48 h; procedure, shortened: as §2
[31] = read-out: LC50 (the source's name)

## COc1ccc(C2=NN(C=O)C(c3cccc(Nc4ccnc5cc(Cl)ccc45)c3)C2)cc1 (stereo not given)
[1]
  GI50: 1.66 µM
[1]; [31]
  CC50: > 100 µM
[2]
  GI50: 1.59 µM
[2]; [31]
  CC50: > 100 µM
[3]
  GI50: 4.79 µM
[3]; [31]
  CC50: > 100 µM
[4]
  GI50: 2.81 µM
  LC50: > 100 µM
[5]
  GI50: 0.92 µM
[5]; [31]
  CC50: 17.4 µM
[6]
  GI50: 0.58 µM
[6]; [31]
  CC50: > 100 µM
[7]
  GI50: 1.33 µM
[7]; [31]
  CC50: 61.9 µM
[8]
  GI50: 1.24 µM
[8]; [31]
  CC50: > 100 µM
[9]
  GI50: 4 µM
[9]; [31]
  CC50: > 100 µM
[10]
  GI50: 3.13 µM
[10]; [31]
  CC50: > 100 µM
[11]
  GI50: 1.65 µM
  LC50: 67.4 µM
[12]
  GI50: 2.4 µM
[12]; [31]
  CC50: 60.6 µM
[13]
  GI50: 2.34 µM
[13]; [31]
  CC50: 67.5 µM
[14]
  GI50: 11.7 µM
[14]; [31]
  CC50: > 100 µM
[15]
  GI50: 1.84 µM
  LC50 (concentration killing 50% of cells): 24.3 µM
[16]
  GI50: 3.29 µM
  LC50 (concentration causing 50% net cell kill): > 100 µM
[17]
  GI50: 0.51 µM
[17]; [31]
  CC50: > 100 µM
[18]
  GI50: 1.36 µM
[18]; [31]
  CC50: > 100 µM
[19]
  GI50: 1.87 µM
[19]; [31]
  CC50: > 100 µM
[20]
  GI50: 4.63 µM
  LC50 (concentration giving 50% net cell kill): > 100 µM
[21]
  GI50: 2.14 µM
[21]; [31]
  CC50: > 100 µM
[22]
  GI50: 3.43 µM
  LC50: 79.8 µM
[23]
  GI50: 8.12 µM
[23]; [31]
  CC50: 67.1 µM
[24]
  GI50: 3.06 µM
[24]; [31]
  CC50: > 100 µM
[25]
  GI50: 0.42 µM
[25]; [31]
  CC50: 63.8 µM
[26]
  GI50: 3.62 µM
[26]; [31]
  CC50: > 100 µM
[27]
  GI50: 1.66 µM
[27]; [31]
  CC50: 59.2 µM
[28]
  GI50: 3.33 µM
[28]; [31]
  CC50: > 100 µM
[29]
  GI50: 4.24 µM
[29]; [31]
  CC50: 61.7 µM
[30]
  GI50: 2.73 µM
[30]; [31]
  CC50: > 100 µM
